Bioassay records (PubChem BioAssay)
Compounds with a hit are over-represented: about 2.6% of the library has one in this group of screens.
SENP7 inh: blocks the human protease SENP7; Q9BQF6; recombinant SENP7, Z-RLRGG-aminoluciferin luminescence, 40 min; inhibition, % at 5 µM; actives 1.5% (n = 330,000); AID 434973;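 active means inhibition above about 50% at the single test dose, limit read from the data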
Platelet DG rel: modulates dense granule release in human platelets; human platelet-rich plasma, SFLLRN dense granule ATP release, luminescence; inhibition, %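 (compounds screened at 7.5 µM in platelet-rich plasma)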; actives 0.22% (n = 300,000); AID 1663;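 active means mean replicate score, as percent of positive control, at or above 50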
SENP8 block-1: blocks the human protease SENP8; Q96LD8; inhibition, % at 10 µM; purified SENP8, Z-RLRGG-aminoluciferin cleavage, luminescence; actives 1.2% (n = 330,000); in the data active means inhibition above about 50%
Target sequence (Q96LD8 whole entry, looked up): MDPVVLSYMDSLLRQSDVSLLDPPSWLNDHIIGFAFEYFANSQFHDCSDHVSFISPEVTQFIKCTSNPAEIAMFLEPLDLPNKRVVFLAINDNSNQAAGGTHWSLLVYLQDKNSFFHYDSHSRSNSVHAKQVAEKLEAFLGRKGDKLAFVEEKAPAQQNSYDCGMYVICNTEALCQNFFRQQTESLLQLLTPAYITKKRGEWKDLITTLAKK
SENP1 inh: SENP1 (human) catalytic domain inhibition | recombinant SENP1 catalytic domain, CyPet-SUMO1-YPet FRET cleavage | inhibition, % at 10 µM | actives 0.21% (n = 360,000) | AID 624204;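 active means inhibition at least 30% at 10 µM, raw YFP signal under a set limit, fluorescence ratio 0.5 to 1.5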
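Test system: hSENP1 catalytic domain, recombinant; Amount: 20 pM final SENP1 enzyme; Medium: Tris pH 8 buffer plus EDTA, NaCl, BME, BSA, NP40, catalase; Schedule: 50 min enzyme reaction, room temperature, light-protected; Technique: FRET fluorescence in CFP and YFP emission channels; Controls: no-enzyme wells low, DMSO-plus-enzyme wells high control.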
SENP6 block: blocks the human protease SENP6 | Q9GZR1 | Recombinant SENP6 catalytic domain, aminoluciferin luminescence | inhibition, % at 10 µM | actives 1.8% (n = 330,000) | AID 2599;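 active means inhibition above about 50% at the single tested dose, limit read from the data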
Target sequence (Q9GZR1 628-1112 limits assumed): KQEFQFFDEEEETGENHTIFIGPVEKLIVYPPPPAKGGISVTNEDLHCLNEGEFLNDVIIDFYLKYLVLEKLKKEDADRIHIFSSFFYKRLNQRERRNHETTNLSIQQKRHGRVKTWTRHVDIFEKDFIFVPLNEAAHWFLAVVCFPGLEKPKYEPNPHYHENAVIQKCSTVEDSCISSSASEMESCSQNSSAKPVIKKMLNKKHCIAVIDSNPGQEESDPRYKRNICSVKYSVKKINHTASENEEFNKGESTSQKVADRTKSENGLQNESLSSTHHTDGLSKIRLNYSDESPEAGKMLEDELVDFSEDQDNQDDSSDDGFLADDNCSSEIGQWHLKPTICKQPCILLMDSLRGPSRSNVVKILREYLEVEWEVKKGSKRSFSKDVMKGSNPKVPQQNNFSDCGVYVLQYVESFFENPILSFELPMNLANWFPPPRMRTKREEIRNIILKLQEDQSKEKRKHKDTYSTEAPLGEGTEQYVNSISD
SENP8 block-2: SENP8 (human) protease inhibition | Q96LD8 | AID 602440 | recombinant SENP8, Nedd8 substrate fluorescence | actives 0.64% (n = 360,000) | inhibition, % at 20 µM; in the data active means inhibition mostly above about 40%, no sharp cut-off; inactive means mostly below about 27%
SENP8 conf: confirmation of human SENP8 protease inhibitors; actives 40% (n = 6,200); AID 488912; inhibition, % at 12.5 µM; Recombinant SENP8, Z-RLRGG-aminoluciferin luminescence, 60 min; shares compounds with SENP7 inh;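 active means mean inhibition across replicates above about 50%, limit read from the data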
SENP6 conf: human SENP6 inhibition, confirmed | shares compounds with SENP7 inh | actives 58% (n = 6,200) | AID 488915 | inhibition, % at 12.5 µM | recombinant SENP6, Z-RLRGG-aminoluciferin luminescence
SENP7 confirm: human SENP7 inhibition, confirmed | shares compounds with SENP7 inh | recombinant SENP7, Z-RLRGG-aminoluciferin luminescence, 40 min | inhibition, % at 12.5 µM | actives 69% (n = 6,200)
Casp3 SENP sel: inhibits human caspase-3 in SENP selectivity test | purified caspase-3, Z-DEVD-aminoluciferin luminescence, 60 min | actives 60% (n = 6,200) | shares compounds with SENP7 inh | inhibition, % at 12.5 µM;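 active means mean inhibition above about 50%, limit read from the data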
SENP luc ctr: interferes with luciferase luminescence in SENP counter-screen | AID 488919 | inhibition, % at 12.5 µM | Pre-incubated SENP8/Z-RLRGG-aminoluciferin, luciferase luminescence interference | shares compounds with SENP7 inh | actives 39% (n = 6,200);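 active means mean inhibition above about 50% when retested at one dose, limit read from the data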
Numbers stand for hits; n = inactive; x = no result shown.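 How the source made its calls, unless noted: active means mean inhibition above about 50% in the one-dose retest (limit read from the data); inactive means the rest.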

SMILES	SENP7 inh	Platelet DG rel	SENP8 block-1	SENP1 inh	SENP6 block	SENP8 block-2	SENP8 conf	SENP6 conf	SENP7 confirm	Casp3 SENP sel	SENP luc ctr
Cc1cccc(-c2noc(-c3ccc4c(c3)OCO4)n2)c1	101	n	70	n	82	n	n	n	n	n	n
CCCS(=O)(=O)NC(=O)C1(C)CCN(C(=O)Cc2ccc(OC)c(OC)c2)C1 (stereo not given)	x	x	x	n	x	n	x	x	x	x	x
Cc1ccc(C)c(NC(=O)c2cc3ccccc3o2)c1	53.3	n	n	n	n	n	52.2	n	77.7	58.2	n
Cc1occc1C(=O)N/N=C/c1ccc(N(C)C)cc1	98	78	96	n	96	n	n	100	104	99	98
c1ccc2c(C3=NNC(=NC4CC4)SC3)c[nH]c2c1	n	55.9	n	n	62.6	n	n	n	80.9	80.5	66.9
CC1=NN(C(N)=S)C(=O)C1N=Nc1ccccc1O (stereo not given)	n	n	n	n	n	n	x	x	x	x	x
CS(=O)(=O)Cc1ccc(C(=O)Nc2cccc(-c3nc4ccccc4[nH]3)c2)cc1	67	n	50	n	79	n	59	57	81	62	n
c1ccc(Oc2cc(-n3cccn3)ncn2)cc1	n	n	n	n	54	n	n	n	75	68	n
CCOC(=O)Cc1csc(NC(=O)C(C)c2ccc([N+](=O)[O-])cc2)n1 (stereo not given)	n	n	n	n	n	n	x	x	x	x	x
Cc1ccc(C(=O)OCC(=O)N2CCc3ccccc32)cc1	n	n	n	n	n	n	x	x	x	x	x
Cc1cccc(NC(=O)COC(=O)c2cccc3c2C(=O)c2ccccc2C3=O)c1C	n	n	n	n	n	n	x	x	x	x	x
CC(C)c1ccc(C(=O)NNC(=O)C2CC=CCC2C(=O)O)cc1 (stereo not given)	n	n	n	n	n	n	x	x	x	x	x
CCCc1cc(C(=O)NC2CCCCC2)no1	n	n	n	n	n	n	x	x	x	x	x
Cc1ccc(C(=O)Nc2cccc3cccnc23)cc1C	63	n	51	n	69	n	n	63	86	n	n
CCCCNC(=O)C1(C)CCN1C(=O)c1sccc1C (stereo not given)	x	x	x	n	x	n	x	x	x	x	x
CC(=O)N1CCN(S(=O)(=O)c2cccc(C(=O)Nc3nccs3)c2)CC1	n	n	n	n	n	n	x	x	x	x	x
Cc1csc(NC(=O)c2ccoc2C)n1	89	n	75	n	90	n	82	82	96	93	82
Cc1ccc2c(c1)nnn2C1CCN(CC(=O)Nc2ccc(F)cc2)CC1	n	n	n	n	n	n	x	x	x	x	x
COc1ccc(/C=N/Nc2nc3ccccc3o2)cc1O	73	n	64	n	n	n	84	84	97	82	82
O=C(COC(=O)c1ccccc1[N+](=O)[O-])c1ccc(C2CCCCC2)cc1	98	n	89	n	90	n	n	77	52	79	n
O=[N+]([O-])c1ccc(S(=O)(=O)Nc2nc(-c3ccccc3)cs2)cc1	n	n	n	n	n	n	x	x	x	x	x
CCc1cc(-c2ccc3c(c2)COc2c4ccccc4nn2-3)on1	n	n	89	n	81	n	n	89	94	70	n
Cc1cc(N=Nc2ccc(Cl)cc2)cc(CN2CCOCC2)c1O	n	n	n	n	n	n	x	x	x	x	x
Cc1nc(-c2cccc(Br)c2)ccc1C(=O)O	57.8	n	n	n	n	n	55.2	50.6	80.7	87.5	64.7
C/C(=N\NC(=O)c1ccoc1C)c1ccccc1	69	n	51	n	73	n	n	60	87	84	n
SMILES	SENP7 inh	Platelet DG rel	SENP8 block-1	SENP1 inh	SENP6 block	SENP8 block-2	SENP8 conf	SENP6 conf	SENP7 confirm	Casp3 SENP sel	SENP luc ctr
CCCCN1C(=O)/C(=C/C=C2\SCCN2C)SC1=S	n	n	n	n	n	n	x	x	x	x	x
O=C(COC(=O)COc1ccc(Br)cc1)Nc1ccc2c(c1)OCCO2	n	x	n	n	n	n	x	x	x	x	x
Clc1ccc(-n2ncc3c(N4CCCCCC4)ncnc32)cc1	91.3	n	86.4	n	94.5	n	n	53.0	72.4	57.3	n
Cc1cccc(-c2noc(-c3c(C)noc3C)n2)c1	n	n	57	n	71	n	n	n	52	n	n
CCC(C)(C)C1CCc2[nH]nc(C(=O)NC3CCCC3)c2C1 (stereo not given)	n	x	n	n	n	n	x	x	x	x	x
CC1C(=O)N2CCCc3cc(NC(=O)COc4ccccc4)cc1c32 (stereo not given)	n	n	n	n	n	n	x	x	x	x	x
COc1cc(OC)cc(-c2nc3cc(C)ccc3o2)c1	98	n	94	n	97	n	95	97	101	94	93
Fc1cccc(C2NN=C(c3ccccc3)S2)c1 (stereo not given)	97	n	52	n	92	n	n	54	80	65	n
O=[N+]([O-])c1cc(-c2cnc3ccccc3n2)ccc1Cl	51	n	n	n	n	n	n	n	n	n	n
COc1ccc(NS(=O)(=O)c2cccc(C(=O)NNC(=O)c3cccc(NC(C)=O)c3)c2)cc1	n	n	n	n	n	n	x	x	x	x	x
CC[C@H](C)[C@@H](N)C(=O)NC[C@H]1O[C@@H](n2cnc3c(=O)[nH]c(N)nc32)[C@H](O)[C@@H]1O	x	x	x	n	x	n	x	x	x	x	x
Cc1ccc(Cc2c(-c3ccco3)nc3c4ccccc4ccn23)cc1	x	x	x	n	x	n	x	x	x	x	x
O=C(CCN1C(=O)/C(=C\c2ccccc2F)SC1=S)Nc1ccc(C(=O)O)c(O)c1	n	n	64.4	n	66.0	n	77.6	73.3	66.8	n	51.7
CN1NC(c2ccccc2)NN(C)C1=O	x	x	x	n	x	n	x	x	x	x	x
NC(=S)Nc1cccc2cc3ccccc3cc12	n	n	n	n	60.5	n	50.9	59.7	74.0	n	61.1
O=C(CSCc1ccco1)N1CCc2ccccc21	n	n	n	n	57	n	n	n	79	68	58
Cc1cnc(N)nc1-c1ccccc1	x	x	x	n	x	n	x	x	x	x	x
CC(=O)N1CCCC(C)(C(=O)Nc2ccc3nc(C)ccc3c2)C1 (stereo not given)	x	x	x	n	x	n	x	x	x	x	x
c1coc(CNc2c3c(nc4ncnn24)CCCC3)c1	n	n	n	n	n	n	x	x	x	x	x
